# Read-outs that look alike come from different tables or passages of the source.
# Key:
# ERα [1] = test: PI3K activation; format: cell-based; conditions: COS7 ERα-GFP
# COS7 cells = test: PI3K activation; format: cell-based; conditions: 10 µM, COS7 lacking ERα, ERβ and GPER
# In short: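 COS7 cells carry no endogenous ERα, ERβ or GPER. They are transfected with PH-mRFP1 alone (¼ the recommended amount, Lipofectamine2000), grown on coverslips and serum-starved 24 h in phenol red-free RPMI. Cells are stimulated with compounds at 10 µM, fixed in 2% PFA, and scored by confocal microscopy for nuclear translocation of the PIP3 reporter.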
# ERβ [2] = conditions: high concentrations (≥10 µM); cited from earlier work
# ERα [3] = conditions: cited from earlier work
# ERα/β = ERα/β (Homo sapiens, UniProt P03372); test: ERE-GFP reporter activation/inhibition assay in MCF-7 cells; format: cell-based; conditions: for inhibition of E2-induced ERE response: 1 nM E2
# ERβ [4] = format: binding
# In short: (§1)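 COS7 cells are transiently transfected (Lipofectamine2000) with ERα-GFP or ERβ-GFP and serum-starved 24 h. About 5×10⁴ cells are incubated 20 min with test compound, then an equal volume of 20 nM E2-Alexa633 in saponin permeabilization buffer is added. After 10 min at RT, cells are washed in PBS/2% BSA and read by high-throughput flow cytometry.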
# ERα or ERβ = conditions: ERα- or ERβ-expressing cells; cited from earlier work
# ERα [5] = format: binding
# In short: as §1
# uterine epithelia = test: Mouse uterine estrogenicity assay; format: in vivo; conditions: s.c., 18 hr
# GPER [6] = target: T1, GPER (Homo sapiens, UniProt Q99527); test: ERK activation; format: cell-based
# GPER [7] = target: T1, GPER; test: PI3K activation; format: cell-based; conditions: COS7 GPER-GFP, 1 µM G36 preincubated 20 min
# In short: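 COS7 cells are cotransfected (Lipofectamine2000) with GPER-GFP and PH-mRFP1, the latter at ¼ the recommended amount. […] Cells are fixed in 2% PFA and imaged by confocal microscopy for PH-mRFP1 nuclear translocation as the PI3K read-out.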
# GPER [8] = target: T1, GPER; test: Intracellular calcium mobilization in SKBr3 cells; format: cell-based
# In short: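 SKBr3 cells are loaded with 3 µM indo1-AM and 0.05% pluronic acid in HBSS for 1 h at RT, washed, and assayed at 2×10⁶ cells/mL. Calcium is read ratiometrically (ex 340 nm, em 400/490 nm) at 37°C with stirring. […] Responses are normalized to agonist plus DMSO vehicle, and IC50 is taken from the dose-response curve.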
# [9] = tested on: endogenous purinergic receptors; test: Calcium mobilization by ATP in SKBr3 cells; format: cell-based; conditions: 10 µM G36, SKBr3
# In short: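 SKBr3 cells are loaded with 3 µM indo1-AM and 0.05% pluronic acid in HBSS for 1 h at RT, washed, and assayed at 2×10⁶ cells/mL. Calcium is read ratiometrically (ex 340/em 400/490 nm) at 37°C in a stirred spectrofluorometer. Cells are pretreated with 10 µM test compound, then given 1 µM ATP to engage endogenous purinergic receptors.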
# [10] = entire range of concentrations tested
# Chain of ERα/β (P03372 whole entry): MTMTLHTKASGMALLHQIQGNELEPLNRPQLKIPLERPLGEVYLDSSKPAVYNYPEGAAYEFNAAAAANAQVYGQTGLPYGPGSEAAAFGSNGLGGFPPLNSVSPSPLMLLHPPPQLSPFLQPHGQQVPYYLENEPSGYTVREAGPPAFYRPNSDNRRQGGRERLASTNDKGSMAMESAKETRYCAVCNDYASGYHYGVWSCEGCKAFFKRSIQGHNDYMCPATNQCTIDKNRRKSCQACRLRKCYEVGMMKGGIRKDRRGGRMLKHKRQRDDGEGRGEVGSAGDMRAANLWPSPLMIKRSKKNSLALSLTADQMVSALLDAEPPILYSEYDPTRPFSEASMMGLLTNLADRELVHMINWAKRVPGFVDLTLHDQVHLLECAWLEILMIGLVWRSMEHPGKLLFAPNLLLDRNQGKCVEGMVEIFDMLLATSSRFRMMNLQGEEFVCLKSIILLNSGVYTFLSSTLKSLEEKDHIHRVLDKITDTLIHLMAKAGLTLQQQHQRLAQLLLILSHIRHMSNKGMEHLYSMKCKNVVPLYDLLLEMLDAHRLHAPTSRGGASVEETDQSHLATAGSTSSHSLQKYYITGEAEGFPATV
# T1 sequence (Q99527 whole entry, species assumed): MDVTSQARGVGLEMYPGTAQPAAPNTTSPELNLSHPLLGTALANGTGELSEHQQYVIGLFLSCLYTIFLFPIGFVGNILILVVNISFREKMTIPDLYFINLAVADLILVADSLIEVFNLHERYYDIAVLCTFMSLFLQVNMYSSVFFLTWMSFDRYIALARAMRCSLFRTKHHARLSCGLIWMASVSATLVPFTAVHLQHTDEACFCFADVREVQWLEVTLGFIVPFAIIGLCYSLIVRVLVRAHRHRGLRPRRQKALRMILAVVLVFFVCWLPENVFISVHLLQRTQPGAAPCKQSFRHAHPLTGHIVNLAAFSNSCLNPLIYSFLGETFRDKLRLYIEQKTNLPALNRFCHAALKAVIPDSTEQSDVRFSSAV
smiles,measurement,setting,value
"C[C@]12CC[C@@H]3c4ccc(O)cc4CC[C@H]3[C@@H]1CC[C@@H]2O [E2, 17β-estradiol, reference compound]",activation of PI3K (nuclear translocation of PH-RFP),ERα [1],activate PI3K
same,activation of PI3K (nuclear translocation of PH-RFP),COS7 cells,no activation of PI3K
Brc1cc2c(cc1[C@@H]1Nc3ccccc3[C@@H]3C=CC[C@@H]31)OCO2 [G15],binding to ERβ,ERβ [2],weak binding
same,binding to ERα,ERα [3]; high concentrations (≥10 µM),weak binding
same,inhibition of E2-induced ERE response,ERα/β; 1 µM compound,no significant effect
same,ERE reporter activity compared to maximal E2 response,"ERα/β; 1 µM, Fig. 5",~ 15%
same,inhibition of E2-induced ERE response,ERα/β; 10 µM compound,~ 30%
same,inhibitory effects on estrogen-induced transcription,ERα/β; E2 at 10 nM (data not shown),absent
same,ERE activation,"ERα/β; concentrations 1–10 µM, Fig. 2",15–20%
same,activation of the ERE reporter (of E2 response),"ERα/β; high doses (≥1 µM), 24 h, MCF-7 ERE-GFP",≤ 20%
same,binding to ERβ (competition of E2-Alexa633),"ERβ [4]; highest concentration, 10 µM",weak but significant binding
same,rapid signaling events via MAPK or PI3K pathways,ERα or ERβ,does not mediate rapid signaling events
same,binding to ERα (competition of E2-Alexa633),"ERα [5]; highest concentration, 10 µM",weak but significant binding
"CC(C)c1ccc2c(c1)C1C=CCC1C(c1cc3c(cc1Br)OCO3)N2 (stereo not drawn) [G36, 4-(6-Bromo-benzo[1,3]dioxol-5-yl)-8-isopropyl-3a,4,5,9b-tetrahydro-3H-cyclopenta[c]quinoline]",effect on proliferation compared to E2 treatment,uterine epithelia; G36 50 ug/kg with E2 10 ug/kg,significant decrease in proliferation
same,effect on proliferative response to G-1,uterine epithelia; G36 50 ug/kg with G-1 10 ug/kg,completely abrogated
same,"uterine epithelial proliferation (Ki-67 positivity), compound alone","uterine epithelia; ovariectomized C57Bl6 mice, E2 10 ug/kg, G-1 10 ug/kg, G36 50 ug/kg",no effect
same,inhibition at 10 µM,"ERα/β; MCF7, read-out: inhibition of E2-induced ERE response",< 5%
same,ERE response elicited,ERα/β; concentrations up to 1 µM,no significant ERE response
same,antagonism of E2-mediated ERE response,ERα/β; concentrations up to 10 µM,no ability to antagonize
same,effect on E2-induced ERK activation,"GPER [6]; SKBr3, E2 10 nM, 1 µM antagonist pre-incubated 15 min",significant decrease
same,effect on EGF-induced ERK activation,"GPER [6]; SKBr3, EGF 10 ng/mL, 1 µM antagonist",unchanged
same,effect on G-1-induced ERK activation,"GPER [6]; SKBr3, G-1 10 nM, 1 µM antagonist pre-incubated 15 min",significant decrease
same,inhibition of E2-induced PI3K activation,GPER [7],effectively inhibited
same,binding to ERβ (competition of E2-Alexa633),ERβ [4]; [10],lacking detectable binding activity
same,inhibition of E2-mediated PI3K activation,ERα [1]; 1 µM G36 preincubated 20 min,did not inhibit
same,binding to ERα (competition of E2-Alexa633),ERα [5]; [10],lacking detectable binding activity
same,effect on basal calcium level in cells,"GPER [8]; 10 µM G36 alone, SKBr3",did not alter
same,IC50,"GPER [8]; IC50, inhibition of E2-mediated calcium mobilization, SKBr3, E2 200 nM",112 nM
same,IC50,"GPER [8]; IC50, inhibition of G-1-mediated calcium mobilization, SKBr3, G-1 200 nM",165 nM
same,inhibition of calcium mobilization by 1 µM ATP,[9],no inhibition
same,activation of PI3K (nuclear translocation of PH-RFP),COS7 cells,no activation of PI3K
CC(=O)c1ccc2c(c1)C1C=CCC1C(c1cc3c(cc1Br)OCO3)N2 (stereo not drawn) [G-1],ER binding competition,ERα [3]; 10 µM,unable to detect significant competition
same,activation of PI3K (nuclear translocation of PH-RFP),COS7 cells,no activation of PI3K

# From article PMC3220788 (The Journal of steroid biochemistry and molecular biology, 2011)
